{"source": "ChEMBL document CHEMBL5724801", "about": "“EUbOPEN Chemogenomics Library - Multiplex” (2024)", "tested_on": "U2OS", "experiment": "Multiplex assay against U2OS", "type": "toxicity, cell-based", "settings": "human", "outline": "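Hoechst33342, BioTracker Green Microtubule Cytoskeleton Dye, MitoTracker Red and Annexin V Alexa Fluor 680 were added to live cells at seeding, and imaging on a CQ1 microscope at 37°C and 5% CO2 followed compound addition. Gating by CellPathfinder machine learning separated cells into Hoechst high-intensity objects or normal cells, then normal cells into healthy, pyknosed or fragmented nuclei, then pyknosed cells into mitotic or apoptotic. Per cents of healthy-nucleus cells are reported for the tubulin, mitochondrial-mass and membrane-permeability phenotypes.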", "key": {"[1]": {"settings": "12 h, 1 µM, compound concentration 1 uM"}, "[2]": {"settings": "12 h, 10 µM, compound concentration 10 uM"}, "[3]": {"settings": "24 h, 1 µM, compound concentration 1 uM"}, "[4]": {"settings": "24 h, 10 µM, compound concentration 10 uM"}, "[5]": {"settings": "48 h, 1 µM, compound concentration 1 uM"}, "[6]": {"settings": "48 h, 10 µM, compound concentration 10 uM"}}, "note": "“And” between values parts separate entries of the source, which are not always exact repeats. Identical values can stand only once.", "data": [{"smiles": "C=C(C)[C@H]1CN[C@H](C(=O)O)[C@H]1CC(=O)O", "note": "[KAINIC ACID]", "values": [{"measurement": "Population Apoptotic (%)", "setting": "[1]", "result": "30.91% and 58.82%"}, {"measurement": "Population Fragmented Nuclei (%)", "setting": "[1]", "result": "1.23% and 1.12%"}, {"measurement": "Population Healthy Nuclei (%)", "setting": "[1]", "result": "87.5% and 89.39%"}, {"measurement": "Population Hoechst High Intensity Objects (%)", "setting": "[1]", "result": 0, "unit": "%"}, {"measurement": "Population Membrane Permeable-Phenotype (%)", "setting": "[1]", "result": "1.41% and 1.88%"}, {"measurement": "Population Mitochondria Different-Phenotype (%)", "setting": "[1]", "result": "0.23% and 4.38%"}, {"measurement": "Population Mitotic Cells (%)", "setting": "[1]", "result": "69.09% and 41.18%"}, {"measurement": "Population Normal (%)", "setting": "[1]", "result": 100, "unit": "%"}, {"measurement": "Population Pyknosed Nuclei (%)", "setting": "[1]", "result": "11.27% and 9.5%"}, {"measurement": "Population Tubulin-Different-Phenotype (%)", "setting": "[1]", "result": "0.7% and 0.62%"}, {"measurement": "Total Cell Count", "setting": "[1]", "result": "488 and 179"}, {"measurement": "Population Apoptotic (%)", "setting": "[2]", "result": "57.14% and 30.77%"}, {"measurement": "Population Fragmented Nuclei (%)", "setting": "[2]", "result": "0.95% and 4.3%"}, {"measurement": "Population Healthy Nuclei (%)", "setting": "[2]", "result": "89.13% and 81.72%"}, {"measurement": "Population Hoechst High Intensity Objects (%)", "setting": "[2]", "result": 0, "unit": "%"}, {"measurement": "Population Membrane Permeable-Phenotype (%)", "setting": "[2]", "result": "0.27% and 3.29%"}, {"measurement": "Population Mitochondria Different-Phenotype (%)", "setting": "[2]", "result": "0.27% and 4.61%"}, {"measurement": "Population Mitotic Cells (%)", "setting": "[2]", "result": "42.86% and 69.23%"}, {"measurement": "Population Normal (%)", "setting": "[2]", "result": 100, "unit": "%"}, {"measurement": "Population Pyknosed Nuclei (%)", "setting": "[2]", "result": "9.93% and 13.98%"}, {"measurement": "Population Tubulin-Different-Phenotype (%)", "setting": "[2]", "result": "0.53% and 0%"}, {"measurement": "Total Cell Count", "setting": "[2]", "result": "423 and 186"}, {"measurement": "Population Apoptotic (%)", "setting": "[3]", "result": "37.88% and 41.38%"}, {"measurement": "Population Fragmented Nuclei (%)", "setting": "[3]", "result": "1.93% and 1.32%"}, {"measurement": "Population Healthy Nuclei (%)", "setting": "[3]", "result": "88.3% and 85.96%"}, {"measurement": "Population Hoechst High Intensity Objects (%)", "setting": "[3]", "result": 0, "unit": "%"}, {"measurement": "Population Membrane Permeable-Phenotype (%)", "setting": "[3]", "result": "0.84% and 3.06%"}, {"measurement": "Population Mitochondria Different-Phenotype (%)", "setting": "[3]", "result": "0.17% and 5.61%"}, {"measurement": "Population Mitotic Cells (%)", "setting": "[3]", "result": "62.12% and 58.62%"}, {"measurement": "Population Normal (%)", "setting": "[3]", "result": 100, "unit": "%"}, {"measurement": "Population Pyknosed Nuclei (%)", "setting": "[3]", "result": "9.78% and 12.72%"}, {"measurement": "Population Tubulin-Different-Phenotype (%)", "setting": "[3]", "result": "0.5% and 0.51%"}, {"measurement": "Total Cell Count", "setting": "[3]", "result": "675 and 228"}, {"measurement": "Population Apoptotic (%)", "setting": "[4]", "result": "43.86% and 44.44%"}, {"measurement": "Population Fragmented Nuclei (%)", "setting": "[4]", "result": "0.5% and 1.63%"}, {"measurement": "Population Healthy Nuclei (%)", "setting": "[4]", "result": "90.02% and 91.02%"}, {"measurement": "Population Hoechst High Intensity Objects (%)", "setting": "[4]", "result": 0, "unit": "%"}, {"measurement": "Population Membrane Permeable-Phenotype (%)", "setting": "[4]", "result": "0.37% and 1.79%"}, {"measurement": "Population Mitochondria Different-Phenotype (%)", "setting": "[4]", "result": "0% and 2.69%"}, {"measurement": "Population Mitotic Cells (%)", "setting": "[4]", "result": "56.14% and 55.56%"}, {"measurement": "Population Normal (%)", "setting": "[4]", "result": 100, "unit": "%"}, {"measurement": "Population Pyknosed Nuclei (%)", "setting": "[4]", "result": "9.48% and 7.35%"}, {"measurement": "Population Tubulin-Different-Phenotype (%)", "setting": "[4]", "result": "0.92% and 0.9%"}, {"measurement": "Total Cell Count", "setting": "[4]", "result": "601 and 245"}, {"measurement": "Population Apoptotic (%)", "setting": "[5]", "result": "36.05% and 33.33%"}, {"measurement": "Population Fragmented Nuclei (%)", "setting": "[5]", "result": "2.72% and 1.63%"}, {"measurement": "Population Healthy Nuclei (%)", "setting": "[5]", "result": "90.38% and 86.14%"}, {"measurement": "Population Hoechst High Intensity Objects (%)", "setting": "[5]", "result": 0, "unit": "%"}, {"measurement": "Population Membrane Permeable-Phenotype (%)", "setting": "[5]", "result": "0.98% and 1.89%"}, {"measurement": "Population Mitochondria Different-Phenotype (%)", "setting": "[5]", "result": "0.44% and 1.89%"}, {"measurement": "Population Mitotic Cells (%)", "setting": "[5]", "result": "63.95% and 66.67%"}, {"measurement": "Population Normal (%)", "setting": "[5]", "result": 100, "unit": "%"}, {"measurement": "Population Pyknosed Nuclei (%)", "setting": "[5]", "result": "6.89% and 12.23%"}, {"measurement": "Population Tubulin-Different-Phenotype (%)", "setting": "[5]", "result": "0.62% and 0.95%"}, {"measurement": "Population Apoptotic (%)", "setting": "[6]", "result": "44.57% and 57.89%"}, {"measurement": "Population Fragmented Nuclei (%)", "setting": "[6]", "result": "3.7% and 0.47%"}, {"measurement": "Population Healthy Nuclei (%)", "setting": "[6]", "result": "88.18% and 90.59%"}, {"measurement": "Population Hoechst High Intensity Objects (%)", "setting": "[6]", "result": 0, "unit": "%"}, {"measurement": "Population Membrane Permeable-Phenotype (%)", "setting": "[6]", "result": "0.8% and 2.08%"}, {"measurement": "Population Mitochondria Different-Phenotype (%)", "setting": "[6]", "result": "0.2% and 2.08%"}, {"measurement": "Population Mitotic Cells (%)", "setting": "[6]", "result": "55.43% and 42.11%"}, {"measurement": "Population Normal (%)", "setting": "[6]", "result": 100, "unit": "%"}, {"measurement": "Population Pyknosed Nuclei (%)", "setting": "[6]", "result": "8.11% and 8.94%"}, {"measurement": "Population Tubulin-Different-Phenotype (%)", "setting": "[6]", "result": "0.7% and 1.3%"}, {"measurement": "Total Cell Count", "setting": "[6]", "result": "1134 and 425"}]}]}
